These compounds were tested against T1, Camphor 5-monooxygenase (Pseudomonas putida, UniProt P00183, L244A) (assay: Inhibition of L244A mutant cytochrome P450cam expressed in Escherichia coli). Conditions: not given.
In short: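 Camphor-depleted enzyme at 20 nM in 100 mM potassium phosphate, with inhibitor at varying amounts added in DMSO (≤3% of volume). Incubated 15 min at 20 °C, then quenched with CH2Cl2 containing 2 mM β-thujone internal standard. Product/starting-material ratio was measured by GC to give turnover, and IC50 was fitted with a Langmuir isotherm.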

Q: How did the IC50 turn out when `CC(C)(C)Cc1cncn1C1CC1` was run?
A: Its IC50 is 129 µM.

Q: With `c1ccc(Cn2cncc2C2CC2)cc1` as the compound, how does the IC50 read?
A: The IC50 was 41 µM.

Q: With `CCCc1cncn1C1CCCC1` as the compound, how does the IC50 read?
A: Its IC50 is 6.5 µM.

Q: With `CCCc1cncn1CC1CC1` as the compound, how does the IC50 read?
A: The IC50 was 36 µM.

Q: `CC(C)Cc1cncn1CC1CC1` was tested. Which IC50 did it give?
A: The IC50 was 10.1 µM.

Each compound was assayed against T2, Camphor 5-monooxygenase (Pseudomonas putida, UniProt P00183) (assay: Inhibition of wild type cytochrome P450cam expressed in Escherichia coli). Conditions: not given.
T2 sequence (P00183 whole entry): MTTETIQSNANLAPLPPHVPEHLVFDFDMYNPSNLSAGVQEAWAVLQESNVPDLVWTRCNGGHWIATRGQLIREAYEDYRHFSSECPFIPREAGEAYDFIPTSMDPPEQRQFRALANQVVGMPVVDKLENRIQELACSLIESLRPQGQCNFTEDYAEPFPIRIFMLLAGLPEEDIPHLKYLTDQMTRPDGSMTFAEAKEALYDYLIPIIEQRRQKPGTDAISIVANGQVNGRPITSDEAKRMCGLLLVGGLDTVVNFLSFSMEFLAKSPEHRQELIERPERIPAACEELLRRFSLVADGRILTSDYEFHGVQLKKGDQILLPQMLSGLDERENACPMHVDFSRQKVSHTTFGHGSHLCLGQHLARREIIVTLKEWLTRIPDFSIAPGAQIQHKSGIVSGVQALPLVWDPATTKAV

Q: `CCC(CC)Cn1ccnc1` was tested. Which IC50 did it give?
A: Its IC50 is 0.8 µM.

Q: With `c1ccc(Cn2ccnc2)cc1` [BENZYLIMIDAZOLE] as the compound, how does the IC50 read?
A: The IC50 was 16 µM.

Q: `c1cn(CC2CC2)cn1` was tested. Which IC50 did it give?
A: The IC50 was 4 µM.

Q: With `c1cn(CC2CCCCC2)cn1` as the compound, how does the IC50 read?
A: The IC50 was 1.5 µM.

The compounds below were run against T2, Camphor 5-monooxygenase (assay: Binding constant for wild type cytochrome P450cam expressed in Escherichia coli). Conditions: read-out: Ks.
In short: (§1)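 Camphor stripped from the enzyme by two elutions with 100 mM sodium phosphate over a size-exclusion column, leaving low-spin water-bound heme. 0.5 μM protein in 100 mM potassium phosphate at 37 °C, measured by difference UV spectroscopy. The 416 nm trough to 424 nm peak absorbance difference was fitted by nonlinear regression to ΔA = ΔAmax[I]/(Ks+[I]).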

Q: With `CC(=O)N1CCN(c2ccc(OC[C@@H]3CO[C@@](Cn4ccnc4)(c4ccc(Cl)cc4Cl)O3)cc2)CC1` [KETOCONAZOLE] as the compound, how does the Kd read?
A: The Kd was 0.5 µM.

What follows are compounds tested against T1, Camphor 5-monooxygenase (assay: Binding constant for L244A mutant cytochrome P450cam expressed in Escherichia coli). Conditions: read-out: Ks.
In short: as §1

Q: With `CC(=O)N1CCN(c2ccc(OC[C@@H]3CO[C@@](Cn4ccnc4)(c4ccc(Cl)cc4Cl)O3)cc2)CC1` [KETOCONAZOLE] as the compound, how does the Kd read?
A: Its Kd is 0.6 µM.

The compounds below were run against T2, Camphor 5-monooxygenase (assay: Inhibition of wild type cytochrome P450cam expressed in Escherichia coli at 1 mM). Conditions: not given.
In short: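 Camphor-depleted enzyme in 100 mM potassium phosphate, with inhibitor at 1 mM added in DMSO (≤3% of volume). Incubated 15 min at 20 °C, then quenched with CH2Cl2 containing 2 mM β-thujone internal standard. Turnover was taken from the GC product/starting-material ratio and expressed as percent inhibition.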

Q: With `CC(C)(C)Cc1cncn1C1CC1` as the compound, how does the inhibition at 1000 µM read?
A: Its inhibition at 1000 µM is 80%.

Q: How did the inhibition at 1000 µM turn out when `c1ccc(Cn2cncc2C2CC2)cc1` was run?
A: Its inhibition at 1000 µM is 30%.

Q: Which inhibition at 1000 µM does the source give for `CCCc1cncn1C1CCCC1` here?
A: Its inhibition at 1000 µM is 60%.

Q: `CCCc1cncn1CC1CC1` was tested. Which inhibition at 1000 µM did it give?
A: Its inhibition at 1000 µM is 60%.

Q: For `CC(C)Cc1cncn1CC1CC1`, which inhibition at 1000 µM is on record?
A: Its inhibition at 1000 µM is 20%.

Reference: ChEMBL document CHEMBL1138831, “Computer-assisted design of selective imidazole inhibitors for cytochrome p450 enzymes” (J Med Chem, 2004)
